Data on 36 sequences can be found in the array DNA melting data of Ke et al. (doi:10.1101/2024.01.08.574731).

Series [1] is described as follows: folding enthalpy; higher = less favourable; fluorescence melt of hairpins on a sequencing array, two-state fit. The following applies: sodium 0.088 M. The gist of the method:
(§1)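 Folding enthalpy and melting temperature were estimated with bootstrapped two-state fits and combined across four replicates by inverse-variance weighting, with fitted temperatures raised by 9.35 °C to match UV melts. The data were Cy3 fluorescence of library hairpins, with annealed Cy3 and quencher oligos, on a sequenced MiSeq flow cell in 50 mM Na-HEPES pH 8.0, 25 mM NaCl, imaged in 2.5 °C steps up to 60 °C and normalised to pre-quench Cy3 and control constructs.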

Series [2] is described as follows: melting temperature; fluorescence melt of hairpins on a sequencing array, two-state fit, raised by 9.35 °C to match UV melts. The following applies: sodium 0.088 M. The gist of the method: as §1

In the case of GCACGAGGAAACTCGCGC ((.((((....)))).)), the folding enthalpy in series [1] was -43.5 kcal/mol. In addition, in series [2], the Tm stood at 54.5 °C.

In the case of GCACGCCGAAAGGCATGC (((.(((....))).))), the folding enthalpy in series [1] was -28 kcal/mol. Moreover, the Tm in series [2] was 60.5 °C.

As to GCACGCCGAAAGGCCTGC (((.(((....))).))), the folding enthalpy in series [1] is -23.2 kcal/mol. Also, in series [2], the Tm was determined as 48.8 °C.

As for GCACGCGAAAGCGCCTGC ((((((....)))..))), the folding enthalpy in series [1] was -9.69 kcal/mol. The Tm in series [2] amounted to 37.1 °C.

As to GCACGCGAAAGCGCTGC ((((((....))).))), the folding enthalpy in series [1] is -18.4 kcal/mol. In series [2], the Tm was found to be 62.4 °C.

As to GCACGCGGAAACACGCGC ((.((.(....).)).)), the folding enthalpy in series [1] was -11.2 kcal/mol. The Tm in series [2] was 40.1 °C.

For GCACGCGGAAACGCACGC ((..(((....)))..)), the folding enthalpy in series [1] was -18.1 kcal/mol. The Tm in series [2] worked out at 47.2 °C.

With GCACGGCGAAAGCGGAGC ((.(.((....)).).)), the folding enthalpy in series [1] is -17.7 kcal/mol. Also, in series [2], the Tm turned out to be 44.7 °C.

Turning to GCACGGCGAAAGCTCTGC (((..((....))..))), in series [1], the folding enthalpy was -21.1 kcal/mol. For the same sequence, the Tm in series [2] worked out at 37.4 °C.

As for GCACGGCGAAAGCTGCGC ((.(.((....)).).)), in series [1], the folding enthalpy is -20.8 kcal/mol. For the same sequence, in series [2], the Tm amounted to 61 °C.

Take GCACGGCGAAAGCTTTGC (((..((....))..))): the folding enthalpy in series [1] is -22.6 kcal/mol. In addition, the Tm in series [2] was determined as 38.3 °C.

For the sequence GCACGGGGAAACCTGTGC ((((.((....)).)))), the folding enthalpy in series [1] is -37.7 kcal/mol. Besides, in series [2], the Tm is 58.6 °C.

With GCACGTACGAAAGTATGC (((..(((....)))))), the folding enthalpy in series [1] is -16 kcal/mol. The Tm in series [2] came to 31.3 °C.

In the case of GCACGTCCGAAAGGATGC (((..(((....)))))), the folding enthalpy in series [1] is -11.9 kcal/mol. Besides, the Tm in series [2] is 36.8 °C.

GCACGTCGAAAGACCTGC (((.(((....))).))): the folding enthalpy in series [1] is -28.1 kcal/mol. Besides, the Tm in series [2] was found to be 45.2 °C.

Turning to GCACGTGGAAACGTGTGC ((((..(....)..)))), in series [1], the folding enthalpy is -24.8 kcal/mol. In series [2], the Tm is 58.5 °C.

As to GCACTACCGAAAGGTTGC (((..(((....)))))), the folding enthalpy in series [1] is -15.9 kcal/mol. In addition, the Tm in series [2] stood at 39.6 °C.

Consider GCACTAGGAAACTAGTGC (((((((....))))))), for which the folding enthalpy in series [1] is -36.2 kcal/mol. Besides, the Tm in series [2] is 62.8 °C.

Regarding GCACTCCGAAAGGATGC (((.(((....)))))), in series [1], the folding enthalpy was -29.4 kcal/mol. The Tm in series [2] was 51.7 °C.

GCACTCGGAAACGAACGC ((..(((....)))..)): the folding enthalpy in series [1] is -13.9 kcal/mol. Also, the Tm in series [2] was determined as 27.8 °C.

For the sequence GCACTCGGAAACGAATGC (((.(((....))).))), the folding enthalpy in series [1] was -33.5 kcal/mol. The Tm in series [2] worked out at 45.1 °C.

As to GCACTCGGAAACGAGTAC (.(((((....))))).), the folding enthalpy in series [1] was -13.6 kcal/mol. For the same sequence, the Tm in series [2] amounted to 44.1 °C.

On to GCACTGAAAAGTGC (((((....))))), for which, in series [1], the folding enthalpy is -35.1 kcal/mol. Also, the Tm in series [2] is 61 °C.

GCACTGCGAAAGCAATGC (((.(((....))).))): the folding enthalpy in series [1] was -40.9 kcal/mol. In addition, the Tm in series [2] came to 51.5 °C.

Turning to GCACTGCGAAAGCACCGC ((..(((....)))..)), the folding enthalpy in series [1] is -9.03 kcal/mol. For the same sequence, the Tm in series [2] was found to be 29.5 °C.

In the case of GCACTGCGAAAGCATCGC ((..(((....)))..)), the folding enthalpy in series [1] was -12.8 kcal/mol. In series [2], the Tm stood at 39.5 °C.

Take GCACTGCGAAAGCATTGC (((.(((....))).))): the folding enthalpy in series [1] was -42.6 kcal/mol. For the same sequence, the Tm in series [2] was found to be 52.5 °C.

In the case of GCACTGCGAAAGCCGAGC ((.(.((....)).).)), in series [1], the folding enthalpy is -20.2 kcal/mol. For the same sequence, the Tm in series [2] turned out to be 38.8 °C.

For GCACTGCGAAAGCCGGGC ((.(.((....)).).)), the folding enthalpy in series [1] is -22.7 kcal/mol. For the same sequence, the Tm in series [2] stood at 57.1 °C.

On to GCACTGCGAAAGCGGAGC ((.(.((....)).).)), for which, in series [1], the folding enthalpy was -19.8 kcal/mol. In addition, the Tm in series [2] turned out to be 49.9 °C.

As to GCACTGCGAAAGCGGGGC ((.(.((....)).).)), the folding enthalpy in series [1] was -33.5 kcal/mol. The Tm in series [2] is 67.2 °C.

For GCACTGCGAAAGCTATGC (((..((....))..))), the folding enthalpy in series [1] was -16.7 kcal/mol. Besides, in series [2], the Tm is 40.3 °C.

As for GCACTGCGAAAGCTCTGC (((..((....))..))), the folding enthalpy in series [1] is -17.4 kcal/mol. Besides, the Tm in series [2] turned out to be 35.8 °C.

As for GCACTGCGAAAGCTTTGC (((..((....))..))), the folding enthalpy in series [1] is -24.5 kcal/mol. The Tm in series [2] amounted to 42.9 °C.

As for GCACTGGGAAACCAGCGC ((.((((....)))).)), in series [1], the folding enthalpy is -40.7 kcal/mol. Also, in series [2], the Tm came to 51.9 °C.

With GCACTTCCGAAAGGATGC (((..(((....)))))), in series [1], the folding enthalpy was -17.7 kcal/mol. Moreover, the Tm in series [2] is 37.9 °C.
